Tests used:
Escherichia coli = assay: Antibacterial activity against wild type Escherichia coli ATCC 25922 assessed as growth inhibition by broth microdilution method; assay type: functional
[1] = Half life in Wistar rat at 1 mg/kg, iv administered as bolus dose and 10 mg/kg, po; assay type: ADME, organism-based; settings: in vivo
Summary of the method: (§1)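 Male Wistar rats (n = 3) dosed by iv bolus (0.5 or 1 mg/kg) or orally (1 or 10 mg/kg); iv vehicles included pH 4.5 aqueous solution, 5% DMSO in water, or 10% PG/10% PEG400 in water pH 7; oral as pH 5.6 aqueous suspension or microsuspension in 7.5% modified gelatin. Blood sampled by preimplanted catheter over 24 h; plasma by LC-MS/MS, LOQ 1.5 ng/mL.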

[2] = Intrinsic clearance in rat liver microsomes at 1 uM; assay type: ADME, Microsome; settings: read-out: CLH
[3] = Inhibition of wild type Escherichia coli ATCC 25922 DNA gyrase subunit 2GyrA/2GyrB assessed as pBR322 supercoiling after 1 hr
Pseudomonas aeruginosa = assay: Antibacterial activity against wild type Pseudomonas aeruginosa ATCC 27853 assessed as growth inhibition by broth microdilution method; assay type: functional
[4] = Intrinsic clearance in human liver microsomes at 1 uM; assay type: ADME, Microsome; settings: read-out: CLH
Staphylococcus aureus [5] = assay: Antibacterial activity against NXL-101-resistant Staphylococcus aureus A-234 harboring DNA gyrase subunit A D83N mutant assessed as growth inhibition by broth microdilution method; assay type: functional
Topoisomerase IV = Topoisomerase IV (Staphylococcus aureus, UniProt P0C1S7+P0C1U9); assay: Inhibition of wild type Staphylococcus aureus ATCC 29213 topoisomerase-4 subunit 2GrlA/2GrlB assessed as pBR322 relaxation after 1 hr; assay type: protein-complex assay
Streptococcus pneumoniae = assay: Antibacterial activity against wild type Streptococcus pneumoniae ATCC 49619 assessed as growth inhibition by broth microdilution method; assay type: functional
[6] = Intrinsic clearance in mouse liver microsomes at 1 uM; assay type: ADME, Microsome; settings: read-out: CLH
[7] = AUC in Wistar rat at 10 mg/kg, po; assay type: ADME, organism-based; set-up: dose 10 mg/kg, route oral; settings: plasma; summary of the method: as §1
[8] = Volume of distribution at steady state in Wistar rat at 1 mg/kg, iv administered as bolus dose and 10 mg/kg, po; assay type: ADME, organism-based; settings: in vivo, read-out: Vdss; summary of the method: as §1
[9] = AUC in Wistar rat at 1 mg/kg, iv administered as bolus dose; assay type: ADME, organism-based; set-up: dose 1 mg/kg, route intravenous; settings: plasma; summary of the method: as §1
Staphylococcus aureus [10] = assay: Antibacterial activity against wild type Staphylococcus aureus ATCC 29213 assessed as growth inhibition by broth microdilution method; assay type: functional
[11] = Clearance in Wistar rat at 1 mg/kg, iv administered as bolus dose; assay type: ADME, organism-based; set-up: dose 1 mg/kg, route intravenous; settings: in vivo; summary of the method: as §1
[12] = Oral bioavailability in Wistar rat at 10 mg/kg; assay type: ADME, organism-based; settings: in vivo; summary of the method: as §1
DNA gyrase = DNA gyrase (Staphylococcus aureus, UniProt P0A0K8+P20831); assay: Inhibition of wild type Staphylococcus aureus DNA gyrase subunit 2GyrA/2GyrB assessed as pBR322 supercoiling after 1 hr; assay type: protein-complex assay
DNA gyrase subunit A [13] = target: DNA gyrase subunit A (Staphylococcus aureus, UniProt P20831, D83N); assay: Inhibition of NXL-101-resistant Staphylococcus aureus DNA gyrase D83N mutant assessed as pBR322 supercoiling after 1 hr
DNA gyrase subunit A [14] = target: DNA gyrase subunit A (Staphylococcus aureus, UniProt P20831, S84L); assay: Inhibition of quinolone-resistant Staphylococcus aureus A-798 DNA gyrase S84L mutant assessed as pBR322 supercoiling after 1 hr
[15] = Inhibition of wild type Escherichia coli ATCC 25922 DNA topoisomerase-4 subunit 2ParC/2ParE assessed as pBR322 relaxation after 1 hr
Enterococcus faecium = assay: Antibacterial activity against vancomycin-resistant Enterococcus faecium A-949 assessed as growth inhibition by broth microdilution method; assay type: functional
Staphylococcus aureus [16] = assay: Antibacterial activity against methicillin and quinolone-resistant Staphylococcus aureus A-798 assessed as growth inhibition by broth microdilution method; assay type: functional
Staphylococcus aureus [17] = assay: Antibacterial activity against NXL-101-resistant Staphylococcus aureus harboring DNA gyrase D83N mutant assessed as growth inhibition by broth microdilution method; assay type: functional
[18] = Fraction unbound in Wistar rat plasma at 1 mg/kg, iv administered as bolus dose and 10 mg/kg, po; assay type: ADME, organism-based
hERG (KCNH2) = hERG (KCNH2) (Homo sapiens, UniProt Q12809); assay: Inhibition of human ERG expressed in CHO cells at 10 uM after 3 mins by patch clamp assay relative to control; assay type: cell-based; settings: CHO cells that express human ERG
Rattus norvegicus = assay: Unbound clearance in Wistar rat at 1 mg/kg, iv administered as bolus dose and 10 mg/kg, po; assay type: ADME, organism-based; settings: in vivo; summary of the method: as §1

Chain of hERG (KCNH2) (Q12809 whole entry): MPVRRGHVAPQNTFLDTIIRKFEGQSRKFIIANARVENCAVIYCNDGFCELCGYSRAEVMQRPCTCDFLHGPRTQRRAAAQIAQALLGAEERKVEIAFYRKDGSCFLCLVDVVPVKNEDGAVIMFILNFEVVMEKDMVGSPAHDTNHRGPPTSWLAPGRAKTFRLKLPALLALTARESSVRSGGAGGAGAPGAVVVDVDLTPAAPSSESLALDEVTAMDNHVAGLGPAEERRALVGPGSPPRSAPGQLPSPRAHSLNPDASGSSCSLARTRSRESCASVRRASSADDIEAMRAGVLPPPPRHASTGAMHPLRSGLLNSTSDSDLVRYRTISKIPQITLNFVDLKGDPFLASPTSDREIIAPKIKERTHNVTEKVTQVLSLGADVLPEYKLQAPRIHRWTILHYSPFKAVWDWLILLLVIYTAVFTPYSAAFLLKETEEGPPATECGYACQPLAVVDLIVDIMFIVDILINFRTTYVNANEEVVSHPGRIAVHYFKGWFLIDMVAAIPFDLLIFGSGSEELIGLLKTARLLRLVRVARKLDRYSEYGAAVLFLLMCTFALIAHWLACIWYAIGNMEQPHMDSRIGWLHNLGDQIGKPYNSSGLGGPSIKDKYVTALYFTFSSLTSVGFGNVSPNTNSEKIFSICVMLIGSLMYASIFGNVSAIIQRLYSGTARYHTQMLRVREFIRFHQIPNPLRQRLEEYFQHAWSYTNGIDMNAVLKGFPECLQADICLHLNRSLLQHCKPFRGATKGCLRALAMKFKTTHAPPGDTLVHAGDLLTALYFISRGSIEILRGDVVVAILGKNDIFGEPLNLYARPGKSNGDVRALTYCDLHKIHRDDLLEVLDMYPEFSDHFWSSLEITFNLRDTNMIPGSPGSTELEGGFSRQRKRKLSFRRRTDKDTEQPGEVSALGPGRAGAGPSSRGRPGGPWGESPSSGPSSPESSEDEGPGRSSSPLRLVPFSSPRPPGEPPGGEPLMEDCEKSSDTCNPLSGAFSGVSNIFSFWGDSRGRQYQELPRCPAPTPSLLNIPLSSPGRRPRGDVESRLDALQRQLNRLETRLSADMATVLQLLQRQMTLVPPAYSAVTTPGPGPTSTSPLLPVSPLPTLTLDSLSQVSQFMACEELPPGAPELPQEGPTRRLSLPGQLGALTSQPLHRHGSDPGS

Structure (SMILES)	MIC (Escherichia coli)	half-life [1]	microsomal CLint at 1 µM [2]	IC50 [3]	MIC (Pseudomonas aeruginosa)	microsomal CLint at 1 µM [4]	MIC (Staphylococcus aureus [5])	IC50 (Topoisomerase IV)	MIC (Streptococcus pneumoniae)	microsomal CLint at 1 µM [6]	AUC [7]	Vd [8]	AUC [9]	MIC (Staphylococcus aureus [10])	clearance [11]	IC50 (DNA gyrase)	IC50 [15]	MIC (Enterococcus faecium)	MIC (Staphylococcus aureus [16])	MIC (Staphylococcus aureus [17])	also measured
COc1ccc2nccc(CC[C@@H]3CC[C@@H](NCc4ccc5c(n4)NC(=O)CS5)CO3)c2n1	1 µg/mL	1.2 h	> 1250 µL/min/mg	120 nM	> 8 µg/mL	347 µL/min/mg	1 µg/mL	500 nM	0.06 µg/mL	954 µL/min/mg	1320 ng·h/mL	3.2 L/kg	463 ng·h/mL	0.03 µg/mL	36 mL/min/kg	30 nM	–	–	–	–	bioavailability [12]: 29%
N#Cc1ccc2ccc(=O)n(CCN3CC[C@H](NCc4cc5c(cn4)OCCO5)[C@H](F)C3)c2c1	8 µg/mL	–	–	8000 nM	> 8 µg/mL	–	–	8000 nM	0.25 µg/mL	–	–	–	–	0.015 µg/mL	–	30 nM	125 nM	0.5 µg/mL	0.015 µg/mL	1 µg/mL	IC50 (DNA gyrase subunit A [13]): 32000 nM; IC50 (DNA gyrase subunit A [14]): 30 nM
COc1ccc2ncc(F)c([C@@H](O)CC[C@@H]3CCN(CCSc4cccs4)C[C@@H]3C(=O)O)c2c1	> 8 µg/mL	–	–	32000 nM	> 8 µg/mL	–	–	128000 nM	1 µg/mL	–	–	–	–	0.125 µg/mL	–	125 nM	2000 nM	1 µg/mL	0.25 µg/mL	> 8 µg/mL	IC50 (DNA gyrase subunit A [13]): 128000 nM; IC50 (DNA gyrase subunit A [14]): 125 nM
O=C(O)c1cn(C2CC2)c2cc(N3CCNCC3)c(F)cc2c1=O [CIPROFLOXACIN]	0.016 µg/mL	–	–	500 nM	0.25 µg/mL	–	–	–	1 µg/mL	–	–	–	–	0.25 µg/mL	–	–	–	> 8 µg/mL	> 8 µg/mL	0.25 µg/mL	–
COc1cnc2cccc([C@@H](O)[C@H](O)[C@@H]3CC[C@@H](NCc4ccc5c(n4)NC(=O)CS5)CO3)c2n1	2 µg/mL	5.9 h	92 µL/min/mg	500 nM	> 8 µg/mL	45 µL/min/mg	0.5 µg/mL	2000 nM	0.06 µg/mL	39 µL/min/mg	817 ng·h/mL	18 L/kg	313 ng·h/mL	0.03 µg/mL	53 mL/min/kg	30 nM	125 nM	–	–	–	fraction unbound [18]: 0.18; inhibition at 0.05 h, 10 µM (hERG (KCNH2)): 55%; CL free (Rattus norvegicus): 294 mL/min/kg; bioavailability [12]: 26%

Reference: ChEMBL document CHEMBL2424615, “Design, synthesis, and characterization of novel tetrahydropyran-based bacterial topoisomerase inhibitors with potent anti-gram-positive activity” (J Med Chem, 2013)
